Measured values reported in ChEMBL document CHEMBL1154871, “Synthesis of new spiroindolinones incorporating a benzothiazole moiety as antioxidant agents” (Eur J Med Chem, 2010).

Legend:
Assay type in all cases: functional
[1] = Antioxidant activity assessed as trolox equivalent of ABTS free radical scavenging activity after 6 mins by […]
Method in brief: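 ABTS radical cation solution was added to compounds (0.2–6.25 mM). Decrease in absorbance at 734 nm was read exactly 6 min after mixing, with ethanol blanks. A Trolox standard curve (final 0–20 µM in ethanol) gives TEAC, the mM Trolox equivalent to 1 mM compound. Run in triplicate.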

[2] = Antioxidant activity assessed as reduction of […]/ferricyanide complex after 20 mins by spectrophotometry
Method in brief: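 Compounds (1.6–6.25 mM) mixed with 0.2 M phosphate buffer, pH 6.6, and 1% potassium ferricyanide, 20 min at 50 °C. Stopped with 1% TCA and centrifuged at 2790 g for 10 min. Supernatant plus water and 0.1% FeCl3 read at 700 nm. EC50 is the concentration giving absorbance 0.5. Mean ± SD of triplicates.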

[3] = Antioxidant activity assessed as inhibition of Fe(3+)/ascorbate-induced lipid peroxidation in liposomes after 1 hr by TBARS assay
Method in brief: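 Lecithin liposomes were sonicated in 10 mmol/L phosphate buffer, pH 7.4. Final mix: 3.08 mg liposome/mL, 123.2 µmol FeCl3, 123.2 µmol ascorbic acid, test compound 0.025–0.4 mM. Incubated 1 h at 37 °C. MDA measured by TBA reaction; n-butanol layer read at 532 nm against a lecithin-free blank. EC50 is the concentration reducing TBARS to 50% of control.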

[4] = system: Radical scavenging activity; assay: Antioxidant activity assessed as DPPH radical scavenging activity after 30 mins by spectrophotometry
Method in brief: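 Test compounds (0.2–6.25 mM) dissolved in DMSO, added to 6×10^-5 M methanolic DPPH. Mixture held 30 min at room temperature in the dark, then absorbance read at 517 nm against methanol. Scavenging % = [1 − A_sample/A_control] × 100, with a negative control lacking sample. Triplicates averaged; EC50 taken from dose–response.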

Structure (SMILES) | EC50 [1] [µM] | EC50 [2] [µM] | EC50 [3] [µM] | EC50 [4] [µM]
CN1C(=O)C2(Nc3ccccc3S2)c2cc(Cl)ccc21 (centres undefined) | 1140 | 4020 | 75 | 1240
CN1C(=O)C2(Nc3ccccc3S2)c2cc(Br)ccc21 (centres undefined) | 1040 | 4220 | 34 | 1010
CN1C(=O)C2(Nc3ccccc3S2)c2cc([N+](=O)[O-])ccc21 (centres undefined) | 1340 | 5140 | 92 | 1270

Next, values leading:

EC50 [1] [µM] | EC50 [2] [µM] | EC50 [3] [µM] | EC50 [4] [µM] | Structure (SMILES)
1200 | 1950 | 153 | 350 | Cc1c(C)c2c(c(C)c1O)CC[C@@](C)(CCC[C@H](C)CCC[C@H](C)CCCC(C)C)O2 [ALPHA-TOCOPHEROL]
1200 | 650 |  | 360 | O=C1O[C@H]([C@@H](O)CO)C(O)=C1O [ASCORBIC ACID]
